# According to BindingDB's records for doi:10.1021/jm9013482 (Harvard Medical School, 2010):
# Target: Delta-type opioid receptor (Homo sapiens, UniProt P41143)
# Experiment: Displacement of [3H]naltrindole from human delta opioid receptor expressed in CHO cells
# Procedure, shortened: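 CHO cells stably expressing a single human opioid receptor were grown in DMEM with 10% FBS and penicillin/streptomycin at 37 °C in 5% CO2. Their membranes were incubated with radioligand and 12 concentrations of test compound at 25 °C in 50 mM Tris-HCl, pH 7.5.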
# Chain of Delta-type opioid receptor (P41143 whole entry): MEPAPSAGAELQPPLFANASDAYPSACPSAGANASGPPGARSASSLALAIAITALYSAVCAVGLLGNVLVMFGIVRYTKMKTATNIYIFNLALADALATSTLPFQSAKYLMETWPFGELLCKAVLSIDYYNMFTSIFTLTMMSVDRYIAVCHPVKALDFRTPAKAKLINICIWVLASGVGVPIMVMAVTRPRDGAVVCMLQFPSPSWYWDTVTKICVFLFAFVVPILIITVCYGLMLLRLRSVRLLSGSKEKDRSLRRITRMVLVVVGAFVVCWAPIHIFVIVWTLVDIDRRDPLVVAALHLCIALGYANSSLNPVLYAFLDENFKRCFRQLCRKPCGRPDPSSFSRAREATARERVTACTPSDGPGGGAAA
compound,measurement,value
O=C(CCCCC(=O)NCc1cc2c(cc1O)[C@@]13CCCC[C@H]1[C@@H](C2)N(CC1CCC1)CC3)NCc1cc2c(cc1O)[C@@]13CCCC[C@H]1[C@@H](C2)N(CC1CCC1)CC3 [Hexanedioic Acid Bis(17-N-cyclobutylmethyl-3-hydroxymorphinan-2-methyl)amide],Ki,630 nM
